Assay [1] in a line: Cytotoxicity against human HCT116 cells assessed as decrease in cell viability after 48 hrs by SRB assay. The class given is functional, cell-based. The settings on record: hct-116. Put shortly:
(§1)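 SRB assay. Cells seeded at 10⁴ per well and allowed to attach for 24 h. Exposed to 0, 5, 12.5, 25 and 50 µg/mL, triplicate wells per dose, for 48 h at 37 °C in 5% CO₂. Cells fixed and SRB-stained; excess dye removed with acetic acid, bound dye recovered in Tris-EDTA and read on an ELISA reader. IC50 read from the surviving-fraction curve.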
On the technique in general: The SRB assay estimates cell density from bound dye.

In another assay the test system is Pseudomonas aeruginosa. The experiment in a line: Antibacterial activity against Pseudomonas aeruginosa ATCC 25619 at 5 mg after 24 hrs by agar well diffusion assay. The conditions noted are these: ATCC 25619, 24 h, read-out: DIZ. It is filed as functional. An outline of the steps: (§2)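 Agar well diffusion. 100 µL inoculum (1×10⁸ CFU/mL bacteria, 1×10⁶ CFU/mL yeast) spread on nutrient agar (bacteria) or Sabouraud dextrose agar (fungi). 10 mm wells loaded with 100 µL of 5 mg/mL compound in DMSO. DMSO as negative control. Erythromycin (bacteria) or […] (fungi) at 5 mg/ml as standards. Plates incubated 24 h at 37 °C. Inhibition zone diameter (mm) measured, mean of triplicate.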
Background: Agar diffusion results depend on both activity and mobility in agar.

The next assay deals with Aspergillus niger. The assay can be described thus: Antifungal activity against Aspergillus niger at 5 mg after 24 hrs by agar well diffusion assay. The class given is functional. The conditions noted are these: read-out: DIZ. An outline of the steps: as §2
The next assay has as its system Coxsackievirus B4. The assay can be described thus: Antiviral activity against human Coxsackie virus B4 infected in African green monkey Vero cells by plaque formation assay. It is filed as functional. Set-up: concentration or dose not given beside the values.
Another assay relates to Escherichia coli. The experiment in a line: Antibacterial activity against Escherichia coli ATCC 10536 at 5 mg after 24 hrs by agar well diffusion assay. It is filed as functional. The conditions noted are these: ATCC 10536, 24 h, read-out: DIZ. Put shortly:
as §2

Another assay relates to Candida albicans. The assay can be described thus: Antifungal activity against Candida albicans IMRU 3669 at 5 mg after 24 hrs by agar well diffusion assay. The class given is functional. The conditions noted are these: IMRU 3669, 24 h, read-out: DIZ. An outline of the steps:
as §2

The test system of the next assay is Bacillus pumilus. The assay can be described thus: Antibacterial activity against Bacillus pumilus at 5 mg after 24 hrs by agar well diffusion assay. The class given is functional. The conditions noted are these: read-out: DIZ. Put shortly:
as §2

The subject of assay [2] is Micrococcus luteus. The assay can be described thus: Antibacterial activity against Sarcina lutea at 5 mg after 24 hrs by agar well diffusion assay. It is filed as functional. The conditions noted are these: read-out: DIZ. Put shortly:
as §2

Assay [3] in a line: Antifungal activity against Penicillium chrysogenum at 5 mg after 24 hrs by agar well diffusion assay. The class given is functional. An outline of the steps:
as §2

The nature of assay [4]: Cytotoxicity against human PC3 cells assessed as decrease in cell viability after 48 hrs by SRB assay. It is filed as functional, cell-based. The settings on record: pc-3. An outline of the steps: as §1
The test system of the next assay is Human alphaherpesvirus 1. The assay can be described thus: Antiviral activity against HSV1 infected in African green monkey Vero cells by plaque formation assay. It is filed as functional. Set-up: concentration or dose not given beside the values.
Assay [5] is described as follows: Cytotoxicity against human MCF7 cells assessed as decrease in cell viability after 48 hrs by SRB assay. Set-up: unit not given here. The class given is functional, cell-based. Put shortly: as §1
Assay [6] relates to Micrococcus luteus. The experiment in a line: Antibacterial activity against Micrococcus luteus ATCC 10240 at 5 mg after 24 hrs by agar well diffusion assay. The class given is functional. The conditions noted are these: ATCC 10240, 24 h, read-out: DIZ. Put shortly:
as §2

Assay [7] can be described thus: Cytotoxicity against human HepG2 cells assessed as decrease in cell viability after 48 hrs by SRB assay. It is filed as functional, cell-based. An outline of the steps: as §1
The test system of the next assay is Hepatovirus A. The assay can be described thus: Antiviral activity against Hepatitis A virus infected in African green monkey Vero cells by plaque formation assay. The class given is functional. Set-up: concentration or dose not given beside the values.
The subject of another assay is Bacillus subtilis. The experiment in a line: Antibacterial activity against Bacillus subtilis NCTC 10400 at 5 mg after 24 hrs by agar well diffusion assay. The conditions noted are these: NCTC 10400, 24 h, read-out: DIZ. It is filed as functional. An outline of the steps:
as §2

Take `Cc1ccc(N2C(=N)C(=S)N(c3cc(Cl)cc(Cl)c3)C2=O)cc1`: the IC50 in assay [1] amounted to 0.053 µg; in assay [4], 0.035 µg; in [5], 0.009; in [7] it was 0.014 µg. Besides, the zone of inhibition at 5000 µg/disc with Pseudomonas aeruginosa amounted to 16 mm; in the assay on Aspergillus niger, 18 mm; in the assay on Escherichia coli, 16 mm; with Candida albicans, 21 mm; in the assay with Bacillus pumilus it was 20 mm; in the assay with Micrococcus luteus [2], 28 mm. Also, the figures for the zone of inhibition at 5000 µg/disc in the assay with Micrococcus luteus [6] and with Bacillus subtilis were 17 mm and 16 mm, respectively. Also, the figures for the Activity in the assay with Coxsackievirus B4, in the assay with Human alphaherpesvirus 1 and with Hepatovirus A were 43.6%, 71.6% and 66%, respectively. Also, the inhibition zone (IZ) in assay [3] stood at 19 mm.
`CC[C@H]1OC(=O)[C@H](C)[C@@H](O[C@H]2C[C@@](C)(OC)[C@@H](O)[C@H](C)O2)[C@H](C)[C@@H](O[C@@H]2O[C@H](C)C[C@H](N(C)C)[C@H]2O)[C@](C)(O)C[C@@H](C)C(=O)[C@H](C)[C@@H](O)[C@]1(C)O` [ERYTHROMYCIN]: the zone of inhibition at 5000 µg/disc in the assay on Pseudomonas aeruginosa is 30 mm; in the assay with Escherichia coli it was 37 mm; with Bacillus pumilus, 32 mm; in the assay with Micrococcus luteus [2], 44 mm; with Micrococcus luteus [6], 32 mm; with Bacillus subtilis, 40 mm.
With `N=C1C(=S)N(c2cc(Cl)cc(Cl)c2)C(=O)N1c1ccc(Cl)c(C(F)(F)F)c1`, the IC50 in [1] turned out to be 0.044 µg; in [4], 0.039 µg; in assay [5], 0.024; in [7], 0.028 µg. The zone of inhibition at 5000 µg/disc with Pseudomonas aeruginosa was 21 mm; with Aspergillus niger, 12 mm; in the assay with Escherichia coli it was 18 mm; in the assay on Candida albicans, 22 mm; with Bacillus pumilus, 21 mm; in the assay with Micrococcus luteus [2], 23 mm. For the same compound, the zone of inhibition at 5000 µg/disc in the assay on Micrococcus luteus [6] was 21 mm; in the assay with Bacillus subtilis, 20 mm. For the same compound, the Activity with Coxsackievirus B4 worked out at 0%; in the assay with Human alphaherpesvirus 1, 9.6%; with Hepatovirus A, 0%. The same compound registered an inhibition zone (IZ) in assay [3] of 20 mm.
Regarding `N=C1C(=S)N(c2ccccc2)C(=O)N1c1c(Cl)cccc1Cl`, the zone of inhibition at 5000 µg/disc in the assay with Pseudomonas aeruginosa was found to be 15 mm; with Aspergillus niger, 17 mm; in the assay on Escherichia coli it was 18 mm; with Candida albicans, 23 mm; in the assay with Bacillus pumilus, 18 mm; with Micrococcus luteus [2], 26 mm. Also, the zone of inhibition at 5000 µg/disc with Micrococcus luteus [6] worked out at 14 mm; in the assay on Bacillus subtilis, 18 mm. Also, the Activity is listed as 0% with Coxsackievirus B4, 33.3% in the assay on Human alphaherpesvirus 1 and 0% in the assay with Hepatovirus A. Further, the inhibition zone (IZ) in assay [3] amounted to 16 mm.
As for `COc1cccc2c1C(=O)c1c(O)c3c(c(O)c1C2=O)C[C@@](O)(C(=O)CO)C[C@@H]3O[C@H]1C[C@H](N)[C@H](O)[C@H](C)O1` [DOXORUBICIN], the IC50 was 0.007 µg in [1], 0.008 µg in assay [4] and 0.007 µg in assay [7].
Take `Cc1ncc([N+](=O)[O-])n1CCO` [METRONIDAZOLE]: the zone of inhibition at 5000 µg/disc turned out to be 33 mm in the assay with Aspergillus niger and 27 mm with Candida albicans. In assay [3], this compound came in with an inhibition zone (IZ) of 25 mm.
Regarding `Cc1ccc(F)cc1N1C(=N)C(=S)N(c2ccc(Br)cc2)C1=O`, the zone of inhibition at 5000 µg/disc in the assay with Pseudomonas aeruginosa turned out to be 21 mm; with Aspergillus niger it was 20 mm; in the assay on Escherichia coli, 20 mm; in the assay with Candida albicans, 22 mm; in the assay on Bacillus pumilus, 21 mm; in the assay with Micrococcus luteus [2], 23 mm. For the same compound, the zone of inhibition at 5000 µg/disc in the assay on Micrococcus luteus [6] and with Bacillus subtilis was 22 mm in each case. In addition, the Activity with Coxsackievirus B4 was determined as 0%; in the assay with Human alphaherpesvirus 1, 43.1%; in the assay on Hepatovirus A, 36.2%. The compound further returned an inhibition zone (IZ) in assay [3] of 21 mm.
For the compound `COc1ccc(N2C(=O)N(c3cccc(Cl)c3)C(=N)C2=S)c(OC)c1`, the IC50 in assay [1] is 0.023 µg; in assay [4], 0.031 µg; in assay [5], 0.02; in assay [7] it was 0.012 µg. The zone of inhibition at 5000 µg/disc in the assay on Pseudomonas aeruginosa is 16 mm; in the assay with Aspergillus niger, 18 mm; with Escherichia coli it was 20 mm; with Candida albicans, 27 mm; with Bacillus pumilus it was 17 mm; in the assay with Micrococcus luteus [2], 28 mm. Further, the zone of inhibition at 5000 µg/disc with Micrococcus luteus [6] is 14 mm; with Bacillus subtilis, 20 mm. The Activity is recorded as 2.3% in the assay on Coxsackievirus B4, 47.4% with Human alphaherpesvirus 1 and 36.2% with Hepatovirus A. The compound further came in with an inhibition zone (IZ) in [3] of 20 mm.
Regarding `N=C1C(=S)N(c2cc(Cl)cc(Cl)c2)C(=O)N1c1cccc(Cl)c1`, the IC50 was found to be 0.041 µg in [1], 0.031 µg in assay [4], 0.011 in assay [5] and 0.025 µg in assay [7]. Moreover, the zone of inhibition at 5000 µg/disc in the assay with Pseudomonas aeruginosa amounted to 0 mm; in the assay with Aspergillus niger, 16 mm; in the assay on Escherichia coli it was 30 mm; with Candida albicans, 24 mm; in the assay on Bacillus pumilus, 15 mm; in the assay on Micrococcus luteus [2] it was 24 mm. Further, the figures for the zone of inhibition at 5000 µg/disc with Micrococcus luteus [6] and with Bacillus subtilis were 16 mm and 30 mm, respectively. Further, the Activity in the assay on Coxsackievirus B4 worked out at 41.6%; in the assay with Human alphaherpesvirus 1, 36.4%; in the assay with Hepatovirus A it was 100%. The compound also returned an inhibition zone (IZ) in assay [3] of 21 mm.
`COc1ccc(OC)c(N2C(=O)N(c3ccc4c(c3)Cc3ccccc3-4)C(=N)C2=S)c1`: the IC50 in assay [1] amounted to 0.047 µg; in assay [4] it was 0.056 µg; in assay [5] it was 0.052; in assay [7] it was 0.048 µg. Moreover, the zone of inhibition at 5000 µg/disc in the assay with Pseudomonas aeruginosa is 0 mm; in the assay on Aspergillus niger, 14 mm; in the assay with Escherichia coli, 18 mm; with Candida albicans it was 14 mm; in the assay with Bacillus pumilus, 17 mm; in the assay with Micrococcus luteus [2] it was 24 mm. Further, the zone of inhibition at 5000 µg/disc was 16 mm in the assay with Micrococcus luteus [6] and 12 mm in the assay on Bacillus subtilis. The Activity with Coxsackievirus B4 came to 0%; in the assay on Human alphaherpesvirus 1, 32.4%; in the assay on Hepatovirus A, 29.9%. Moreover, the inhibition zone (IZ) in [3] was determined as 18 mm.
For `N=C1C(=S)N(c2cc(Cl)cc(Cl)c2)C(=O)N1c1cc(Cl)c(Cl)cc1Cl`, the IC50 in [1] worked out at 0.015 µg; in assay [4] it was 0.017 µg; in [5], 0.015; in [7], 0.017 µg. The zone of inhibition at 5000 µg/disc in the assay on Pseudomonas aeruginosa was determined as 18 mm; in the assay on Aspergillus niger, 15 mm; with Escherichia coli, 27 mm; in the assay with Candida albicans, 21 mm; in the assay with Bacillus pumilus it was 21 mm; in the assay with Micrococcus luteus [2] it was 21 mm. In addition, the zone of inhibition at 5000 µg/disc with Micrococcus luteus [6] turned out to be 16 mm; in the assay with Bacillus subtilis it was 27 mm. The Activity in the assay on Coxsackievirus B4 turned out to be 20.6%; with Human alphaherpesvirus 1, 96.7%; with Hepatovirus A, 80.3%. In assay [3], this compound had an inhibition zone (IZ) of 20 mm.

(Values after ChEMBL document CHEMBL3867423, “New imidazolidineiminothione derivatives: Synthesis, spectral characterization and evaluation of antitumor, antiviral, antibacterial and antifungal activities” (Eur J Med Chem, 2016).)
